Fibroblast inh – blocks proliferation of human lung fibroblasts | LL 47 human lung fibroblast viability, ATP luminescence; hits give low values | hit rate 1.1% among 85,000 | viability, % at 10 µM | AID 719;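 active = viability at or below 50% in the single dose screen; inactive = viability above 50%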;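 also: compound exposure lasted 72 h before the ATP readout; 100% = median luminescence of untreated cell-only wells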
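Assay system: human lung fibroblast line LL 47, low passage. Input: 1,150 fibroblasts seeded per well. Times: overnight cell rest, 72 h compound treatment at 37 °C. Evaluation: % viability of median cell-only signal. Technique: luminescent ATP detection, CellTiter-Glo. Control set: cell-only wells, no compound.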
PTK2B oligo ant – blocks oligomerization of human Pyk2 in cells; Q14289; Q293 cells, Pyk2 FERM NanoBiT luminescence; hits give low values; z-score (the deposit names both 25 µM and 10 µM); hit rate 0.83% among 99,000;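 active = Z-score of -3 or lower, scaled per plate to the spread of control and sample wells; inactive = z-score above -3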;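 also: negative z-score means lost luminescence so less FERM oligomerization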
Target sequence (Q14289 whole entry, looked up): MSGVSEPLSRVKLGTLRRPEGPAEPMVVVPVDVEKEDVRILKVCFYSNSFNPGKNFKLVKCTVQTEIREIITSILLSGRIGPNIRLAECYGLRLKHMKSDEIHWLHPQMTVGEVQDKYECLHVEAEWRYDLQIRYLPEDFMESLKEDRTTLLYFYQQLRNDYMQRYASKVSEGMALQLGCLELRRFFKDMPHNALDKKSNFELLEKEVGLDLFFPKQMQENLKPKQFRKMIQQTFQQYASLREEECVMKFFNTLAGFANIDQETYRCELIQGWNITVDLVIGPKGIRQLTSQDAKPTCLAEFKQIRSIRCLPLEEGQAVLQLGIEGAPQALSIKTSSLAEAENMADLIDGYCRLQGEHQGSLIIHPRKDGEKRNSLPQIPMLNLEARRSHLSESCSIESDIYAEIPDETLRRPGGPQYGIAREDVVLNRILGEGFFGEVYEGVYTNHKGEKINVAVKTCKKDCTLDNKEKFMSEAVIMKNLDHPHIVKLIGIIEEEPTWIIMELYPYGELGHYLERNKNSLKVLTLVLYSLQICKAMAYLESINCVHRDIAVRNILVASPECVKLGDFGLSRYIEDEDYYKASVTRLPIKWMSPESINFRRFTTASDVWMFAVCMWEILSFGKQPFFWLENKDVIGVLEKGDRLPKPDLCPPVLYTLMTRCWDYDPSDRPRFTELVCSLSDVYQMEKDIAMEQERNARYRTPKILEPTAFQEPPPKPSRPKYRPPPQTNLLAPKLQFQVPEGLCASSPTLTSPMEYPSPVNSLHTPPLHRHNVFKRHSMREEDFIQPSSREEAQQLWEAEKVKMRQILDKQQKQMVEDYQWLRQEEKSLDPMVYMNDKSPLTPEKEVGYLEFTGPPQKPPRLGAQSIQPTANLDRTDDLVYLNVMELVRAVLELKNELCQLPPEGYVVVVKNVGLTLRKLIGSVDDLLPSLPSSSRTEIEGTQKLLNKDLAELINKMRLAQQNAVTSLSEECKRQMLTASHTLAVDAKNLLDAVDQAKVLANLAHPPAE
HUVEC prolif 384 – human endothelial cell proliferation inhibition. AID 648. hit rate 1.1% among 86,000. viability, % at 10 µM (by protocol). HUVEC proliferation, CellTiter-Glo luminescence, 72 h; hits give low values;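 active = viability at or below 30%; inactive = viability above 30%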;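 also: 100% = median luminescence of DMSO-only cell control wells on each plate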
H69AR growth 86K – growth inhibitors of human H69AR lung tumor cells | H69AR lung tumor viability, ATP luminescence, 72 h; hits give low values | hit rate 6% among 85,000 | AID 598 | viability, % at 10 µM;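 active = viability at or below 40%; inactive = viability above 40%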;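 also: multidrug resistant small cell line overexpressing MRP-1 efflux transporter; 100% = mean luminescence of untreated control wells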
MT1-MMP txn act – MT1-MMP promoter transcription activation | hit rate 0.16% among 86,000 | HT1080 MT1-MMP promoter luciferase reporter, luminescence, overnight; hits give high values | activation factor at 10 µM;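 active = activation factor of at least 2 for MT1-MMP transcription at 10 µM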
Jurkat viability – cytotoxicity toward Jurkat cells; Jurkat E6.1 viability, ATP luminescence, 48 h; inhibition, % at 4 µM; hit rate 1.2% among 56,000;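 active = inhibition above the mean inhibition of all tested compounds plus 3 SD, cut at about 28% in these data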
The depositor's hits bear a star; x = no result given. An excerpt weighted towards active compounds, which were near 5.9% of everything screened.

SMILES	Fibroblast inh	PTK2B oligo ant	HUVEC prolif 384	H69AR growth 86K	MT1-MMP txn act	Jurkat viability
CCC1(C)Cc2c(sc3c2c2ncnn2c2nnc(SCC(=O)NCc4ccco4)n32)CO1 (centres undefined)	96.3	0.85	77.8	37.1*	1.1	x
COC(=O)C1=C(C)NC2=C(C(=O)CC(C)(C)C2)C1c1cn(Cc2ccc(Br)cc2)nc1-c1ccccc1 (centres undefined)	x	-3.26*	x	x	x	x
O=C(c1ccc(Cl)c(S(=O)(=O)NCc2ccco2)c1)N1CCN(c2ccccc2F)CC1	81.1	-1.11	73.0	20.9*	1.2	x
CCOC(=O)C1=C(c2ccccc2)NC(SCC(=O)Nc2ccccc2C)=C(C#N)C1c1ccco1 (centres undefined)	77.5	-3.7*	79.2	79.4	1.1	x
COc1ccc(C(=O)Nc2nc3cc(OC)c(OC)cc3c(=O)[nH]2)cc1	77.7	0.2	56.6	13.3*	1	6.2
c1ccc(-c2nc(N3CCOCC3)c3ccccc3n2)nc1	85.6	1.86	88.6	25.7*	1.1	-0.1
Oc1ccccc1/C=N/Nc1nccnc1Cl	31.6*	-0.06	59.5	42.9	1.1	x
COc1cccc(OCCCCSc2ncccn2)c1	105.7	0.67	106.6	94.9	1.4	-0.6
CC(=Nc1ccccc1)C1=C(O)COC1=O	108.8	0.67	114.8	105.4	1	x
O=C1c2ccccc2C(=O)c2c1ccc1c(=O)n(C3CCCCC3)[nH]c21	x	1.18	3.2*	36.0*	1.1	x
Cc1cccc(Nc2ncc3c(n2)CC(c2ccco2)CC3=O)c1 (centres undefined)	102.0	-0.96	92.4	29.8*	1.2	3.2
Cc1c(C(=O)Nc2ccccc2C(=O)N2CCOCC2)cccc1[N+](=O)[O-]	x	0.57	x	x	x	x
CC(=O)c1cc(F)c(N2CCN(C(=O)COc3ccccc3F)CC2)cc1C	102.3	-0.17	106.9	82.3	1.1	x
CCCOC(=O)NC(CC)COC(=O)Nc1cc(C)ccc1C (centres undefined)	x	0.4	x	x	1.2	-5.8
Cc1nc2c(C(=O)NCc3ccc(F)cc3)c[nH]n2c(=O)c1Cl	103.0	1.33	95.9	98.9	1.1	x
CCc1nn(-c2cc(Cl)ccc2OC)c2c1C(=O)CCC2	85.6	2	76.5	22.2*	1.1	21.8
O=C(c1cnc(N2CCN(c3ncccn3)CC2)c2ccccc12)N1CCN(c2ccccn2)CC1	94.7	-1.4	72.1	59.1	1.1	9.6
O=C(CC1(O)C(=O)N(Cc2ccccc2)c2ccccc21)c1ccncc1 (centres undefined)	98.0	0.96	74.6	17.4*	1.1	-4.8
O=C(Cc1sc(-c2ccccc2)nc1-c1ccccc1)Nc1ccc(Cl)cc1	67.2	-2.57	49.9	20.2*	1.1	x
CCOC(=O)c1cccc(NC(=O)CN(c2ccc(C)cc2)S(=O)(=O)c2c(C)n[nH]c2C)c1	104.3	-3.02*	87.7	91.7	1.2	0.9
O=C(Nc1cnn(Cc2ccc(Cl)cc2Cl)c1)c1cc(-c2cccs2)on1	97.1	1.4	66.4	19.4*	1.1	4.0
O=S(=O)(Nc1ccc(Cc2ccncc2)cc1)c1ccc(Cl)c(Cl)c1	x	-3.03*	x	x	x	x
COC(=O)CCN1CCC(C(N)=O)CC1	97.6	1.09	97.1	93.4	1.1	1.5
Cc1ccc2c(c1)N(C(C)C(=O)NCCc1ccccc1)C(=O)CO2 (centres undefined)	97.3	-0.96	102.7	108.8	1.2	4.2
N=c1nc(N)nc2n1NC(c1ccc(F)cc1)=CS2	90.7	-0.51	29.8*	93.1	1	x
SMILES	Fibroblast inh	PTK2B oligo ant	HUVEC prolif 384	H69AR growth 86K	MT1-MMP txn act	Jurkat viability
O=C(CN1C2=NCCN2c2ccccc21)C12CC3CC(CC(C3)C1)C2	96.0	-0.76	51.9	34.6*	1.3	12.3
O=C(CCN1CCN(c2ccccc2F)CC1)Nc1ccc2c(c1)OCO2	x	-0.04	99.4	98.3	1	-2.9
COc1ccc(NCc2nnc(SCC(=O)c3ccc(OC)cc3)o2)cc1	92.6	0.49	86.7	96.2	1.3	x
CN(/C=C/C(=O)C(F)(F)F)Cc1ccccc1	x	0.25	x	x	x	x
Cc1ccc(Nc2nc(N)nc(CN3CCN(Cc4ccc5c(c4)OCO5)CC3)n2)cc1Cl	84.7	-0.85	65.6	14.0*	1.2	5.3
CC1c2[nH]c3ccccc3c2CCN1C(=O)Nc1ccccc1 (centres undefined)	99.1	-1.4	81.6	25.3*	1	-1.2
Cc1ccc(C)c(OCC(=O)Nc2nonc2NC(=O)COc2cc(C)ccc2C)c1	95.9	-0.13	55.6	19.2*	1.1	-9.1
Nc1nc(-c2ccco2)c(-c2ccco2)s1	x	0.06	88.1	96.9	1.1	1.4
Cn1c(Cl)cnc1C1CC(=O)c2cc(Cl)ccc2O1 (centres undefined)	16.1*	-0.42	39.3	0.2*	0.6	x
Cn1c(NC(=O)c2cc(-c3ccc4c(c3)OCO4)nc3ccccc23)cc(=O)n(C)c1=O	81.3	-3.96*	79.1	60.5	1.2	5.7
CCOC(=O)N1CCN(C(=O)CSCC(=O)N=c2sc3ccccc3n2C)CC1	99.2	0.22	99.9	88.0	x	x
COc1ccc(OCC(O)Cn2cnc(-c3ccc(Br)cc3)c2)cc1 (centres undefined)	99.2	-0.27	83.8	39.0*	1.1	x
CCOC(=O)c1c(C)c(C(=O)Nc2cc(F)ccc2F)c(C)n1C	66.1	x	55.2	19.5*	1.3	40.0*
O=C(Nc1nc2cc3c(cc2s1)OCO3)C1=COCCO1	80.5	x	49.6	25.5*	x	32.4
O=[N+]([O-])c1ccc(NNC(=S)Nc2ccc(F)cc2)cc1	87.4	-0.61	59.0	13.6*	x	x
COC(=O)c1[nH]c2ccc(C)cc2c1NC(=O)CN1CCCCC1C (centres undefined)	x	x	x	x	x	-6.4
COCCNC(=O)[C@H](C)/C=C/C(NC(=O)OCc1ccccc1)c1ccc(C(=O)OC)cc1 (some centres undefined)	x	x	x	x	1.1	x
CSCCC(NC(=O)OC(C)(C)C)C(=O)NC(C(=O)NC(CC(C)C)C(N)=O)C(C)C (centres undefined)	101.2	0.02	95.6	96.5	1.1	x
CC(=O)N1CCn2c3ccc(C)cc3c3cccc1c32	88.3	1.05	54.2	81.8	1.5	x
CCOc1ccc(Nc2cc(C)nc(-n3nc(C)cc3C)n2)cc1	x	0.87	x	x	0.6	99.2*
N#Cc1ncc(C(F)(F)F)cc1Sc1ccc(N)cc1	93.8	-0.91	89.1	36.1*	1.1	x
COc1ccc2[nH]cc(C(=O)CN3CCN(C(=O)c4ccco4)CC3)c2c1	107.5	-0.13	29.2*	79.3	1.3	-4.8
O=C(CN1CCN(Cc2ccccc2)CC1)c1ccc(Br)cc1	100.5	0.66	93.4	77.4	1.1	3.6
COc1cc(/C=C(\C#N)c2nc3ccccc3[nH]2)c([N+](=O)[O-])cc1OCc1ccccc1	x	-1.37	x	x	x	x
O=C(O)C1CCCCC1C(=O)NCc1ccc(F)cc1 (centres undefined)	99.5	0.11	104.3	96.8	1	-0.1
COc1ccc(CC(=O)N2CCC(Nc3nc4ccccc4n3Cc3ccc(F)cc3)CC2)cc1	89.2	-0.47	70.7	21.3*	1.3	x

Compound activity deposited in PubChem by several laboratories.
